From ChEMBL document CHEMBL1157790, “3'-bromo analogues of pyrimidine nucleosides as a new class of potent inhibitors of Mycobacterium tuberculosis” (J Med Chem, 2010)

Tests used:
Type in all cases: functional
[1] = test system: Mycobacterium tuberculosis; experiment: Antimycobacterial activity against isoniazid-resistant Mycobacterium tuberculosis H37Rv at 2 ug/ml by radiometric BACTEC assay
In short: (§1)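 Isoniazid- or rifampicin-resistant H37Rv, growing inoculum 2.5-5.0 × 10⁵ CFU/vial, in radiometric 7H12 (BACTEC 12B) medium at 37 °C with two-fold compound dilutions. Growth index read daily in a BACTEC 460 until the 1:100 inoculum control reached GI 30. Percent inhibition = GI test/GI control × 100.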

[2] = test system: Mycobacterium tuberculosis; experiment: Antimycobacterial activity against rifampin-resistant Mycobacterium tuberculosis H37Rv at 1 to 2 ug/ml by radiometric BACTEC assay; in short: as §1
[3] = test system: Mycobacterium tuberculosis; experiment: Antimycobacterial activity against rifampin-resistant Mycobacterium tuberculosis H37Rv at 10 ug/ml by radiometric BACTEC assay; in short: as §1
[4] = test system: Mycobacterium tuberculosis; experiment: Antimycobacterial activity against isoniazid-resistant Mycobacterium tuberculosis H37Rv at 10 ug/ml by radiometric BACTEC assay; in short: as §1
[5] = test system: Mycobacterium tuberculosis; experiment: Antimycobacterial activity against isoniazid-resistant Mycobacterium tuberculosis H37Rv at 25 ug/ml by radiometric BACTEC assay; in short: as §1
[6] = test system: Mycobacterium tuberculosis; experiment: Antimycobacterial activity against rifampin-resistant Mycobacterium tuberculosis H37Rv at 5 to 10 ug/ml by radiometric BACTEC assay; in short: as §1
[7] = test system: Mycobacterium tuberculosis; experiment: Antimycobacterial activity against rifampin-resistant Mycobacterium tuberculosis H37Rv at 1 ug/ml by radiometric BACTEC assay; in short: as §1
[8] = test system: Mycobacterium tuberculosis; experiment: Antimycobacterial activity against rifampin-resistant Mycobacterium tuberculosis H37Rv at 2 ug/ml by radiometric BACTEC assay; in short: as §1

SMILES: Cc1cn([C@@H]2O[C@H](CO)[C@@H](Br)[C@@H]2O)c(=O)[nH]c1=O
- inhibition at 2 µg/mL [1]: 50%
- inhibition (INH) [2]: 50%
- inhibition at 10 µg/mL [3]: 70%
- inhibition at 10 µg/mL [4]: 75%

SMILES: Cc1cn([C@H]2C[C@H](Br)[C@@H](CO)O2)c(=O)[nH]c1=O
- inhibition at 25 µg/mL [5]: 75%
- inhibition (INH) [6]: 50%
- inhibition at 10 µg/mL [4]: 50%

SMILES: NNC(=O)c1ccncc1 [ISONIAZID]
- inhibition at 1 µg/mL [7]: 100%
- inhibition at 2 µg/mL [1]: 0%

SMILES: CO[C@H]1/C=C/O[C@@]2(C)Oc3c(C)c(O)c4c(O)c(c(/C=N/N5CCN(C)CC5)c(O)c4c3C2=O)NC(=O)/C(C)=C\C=C\[C@H](C)[C@H](O)[C@@H](C)[C@@H](O)[C@@H](C)[C@H](OC(C)=O)[C@@H]1C [RIFAMPIN]
- inhibition at 2 µg/mL [8]: 0%
